Converted amounts (≈) assume the structure as drawn. The source made the active and inactive calls. No cut-off for these calls is given here.
Assays:
[1] = Toxicity in BALB/c mouse xenografted with human HCT116 cells assessed as effect on lung tissue at 60 to 90 mg/kg, po administered twice daily for 4 weeks and measured every 3 days by HE staining based assay; type: organism-based, HCT-116; conditions: in vivo, 672 h, dose 60-90 mg/kg
In short: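 Male 5-week BALB/c nude mice (16−18 g), 0.2 mL of 5 × 10⁷ cells/mL HCT-116 injected into right armpit; at ~100 mm³ randomized, 5/group; intragastric 60 or 90 mg/kg twice daily for 4 weeks; tumor volume and body weight every 3 days; after sacrifice heart, liver, spleen, lung, kidney HE-stained.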

[2] = Half life in Sprague-Dawley rat at 25 mg/kg, po measured up to 48 hrs by LC-MS/MS analysis; type: ADME, organism-based; conditions: in vivo
In short: (§1)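 Overnight-fasted male SD rats (about 250−270 g), three per group, single oral 25 mg/kg; test compound suspended in 5% CMC-Na, control as sodium salt in phosphate buffer. Blood sampled 0.25–48 h, plasma by centrifugation, stored −40 °C, quantified by LC−MS/MS against plasma standard curve (3–3000 ng/mL) with internal standard; model-fitted PK parameters.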

HCT-116 [3] = experiment: Induction of apoptosis in human HCT116 cells assessed as reduction in Bcl2 protein expression at 20 uM incubated for 24 hrs by Western blot analysis; type: functional, cell-based
In short: (§2)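 HCT-116 cells at 2 × 10⁵ cells/mL in DMEM/10% FBS, grown 12 h at 37 °C, then treated 24 h (vehicle DMSO). Lysates quantified by BCA, run on 10% SDS-PAGE, PVDF transfer, blocked in 5% milk/TBST, primary antibodies 4 °C overnight, HRP secondary 2 h, chemiluminescent detection; normalized to β-actin, n = 3.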

[4] = biological target: T1, Aldehyde dehydrogenase 1A1 (Homo sapiens) (UniProt P00352); experiment: Inhibition of ALDH1A1 in human HCT116 cells at 5 uM after 24 hrs by aldefluor staining based fluorescence analysis; type: cell-based; conditions: HCT-116
T1 sequence (whole entry): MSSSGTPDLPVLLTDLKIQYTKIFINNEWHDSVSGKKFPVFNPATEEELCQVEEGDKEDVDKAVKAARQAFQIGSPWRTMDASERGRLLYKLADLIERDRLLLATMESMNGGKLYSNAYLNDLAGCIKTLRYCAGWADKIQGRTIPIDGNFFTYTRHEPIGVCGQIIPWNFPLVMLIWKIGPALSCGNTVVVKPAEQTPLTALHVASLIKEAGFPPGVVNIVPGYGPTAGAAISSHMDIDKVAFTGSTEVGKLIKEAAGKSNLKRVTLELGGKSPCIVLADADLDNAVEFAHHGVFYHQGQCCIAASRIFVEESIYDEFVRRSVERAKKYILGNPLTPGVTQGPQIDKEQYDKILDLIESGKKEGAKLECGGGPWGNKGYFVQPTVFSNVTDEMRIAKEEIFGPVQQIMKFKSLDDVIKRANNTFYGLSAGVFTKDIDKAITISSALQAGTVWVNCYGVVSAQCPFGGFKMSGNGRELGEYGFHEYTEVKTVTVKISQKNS
In short: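 HCT-116 cells, 2 × 10⁵/well, grown overnight at 37 °C, 5% CO₂, then treated 24 h (vehicle DMSO). Aldefluor staining read in FITC channel by FACS for proportion of ALDH⁺ cells; DEAB-pretreated cells set baseline fluorescence.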

HCT-116 [5] = experiment: Induction of apoptosis in human HCT116 cells assessed as increase in Bax protein expression at 20 uM incubated for 24 hrs by Western blot analysis; type: functional, cell-based; in short: as §2
HCT-116 [6] = experiment: Induction of cell cycle arrest in human HCT116 cells assessed as accumulation at G0/G1 phase at 20 uM after 24 hrs by propidium iodide-staining based flow cytometry (reference value: 48.89%); type: functional
HCT-116 [7] = experiment: Inhibition of cell stemness in human HCT116 cells assessed as morphological alterations at 5 uM after 10 days by microscopic analysis; type: functional, cell-based; conditions: time 10.0 day
In short: (§3)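 Sorted ALDH⁺ HCT-116 cells, 800/well, in serum-free DMEM with B27 (1:50), EGF 20 ng/mL, β-FGF 10 ng/mL; co-incubated with compound (5 μM) or DMSO vehicle for 10 days; sphere number, diameter and morphology scored from microscopy images; mean ± SD, n = 3.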

[8] = biological target: Serine/threonine-protein kinase PLK1 (Homo sapiens) (UniProt P53350); experiment: Inhibition of PLK1 (unknown origin) assessed as residual activity at 1 uM relative to control
Serine/threonine-protein kinase PLK1 (Homo sapiens), sequence (P53350 whole entry): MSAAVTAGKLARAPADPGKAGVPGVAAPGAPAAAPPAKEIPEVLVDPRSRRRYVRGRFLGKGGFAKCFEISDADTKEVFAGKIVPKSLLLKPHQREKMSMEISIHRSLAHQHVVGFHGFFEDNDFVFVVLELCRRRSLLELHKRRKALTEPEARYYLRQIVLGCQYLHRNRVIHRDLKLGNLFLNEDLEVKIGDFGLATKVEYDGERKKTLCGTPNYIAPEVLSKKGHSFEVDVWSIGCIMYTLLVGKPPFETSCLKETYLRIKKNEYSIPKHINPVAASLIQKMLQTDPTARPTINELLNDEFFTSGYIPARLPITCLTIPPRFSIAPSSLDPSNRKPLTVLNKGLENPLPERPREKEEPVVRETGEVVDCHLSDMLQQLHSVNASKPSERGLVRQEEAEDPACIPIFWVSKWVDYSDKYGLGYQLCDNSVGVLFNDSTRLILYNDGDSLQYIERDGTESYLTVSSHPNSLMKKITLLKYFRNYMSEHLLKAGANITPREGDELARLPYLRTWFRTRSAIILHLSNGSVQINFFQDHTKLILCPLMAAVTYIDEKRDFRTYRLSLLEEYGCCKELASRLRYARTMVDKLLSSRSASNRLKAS
In short: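 Commercial profiling service against a 208-kinase panel; single concentration 1 μmol/L; residual kinase activity expressed relative to control.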

[9] = Thermodynamic solubility of the compound in phosphate buffer at pH 6.8 after overnight incubation by shake flask method; type: physicochemical; conditions: read-out: Therm_solubility
In short: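 Shake-flask method: solid added to pH 6.8 phosphate buffer at nominal 2 mg/mL, sonicated 10 min, shaken overnight 800 rpm at room temperature; phases separated by centrifugation 5000 rpm 20 min before supernatant quantitation.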

HCT-116 [10] = experiment: Antitumor activity against human HCT116 cells xenografted in BALB/c athymic nude mouse assessed as tumor growth inhibition at 60 mg/kg, po administered twice daily for 4 weeks and measured every 3 days; type: functional; conditions: HCT-116, po, 672 h, read-out: TGI
In short: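 Male BALB/c athymic nude mice, 5 weeks old, 16−18 g, given 0.2 mL of 5 × 10⁷ cells/mL HCT-116 in right armpit. At about 100 mm³, randomized to groups of five; intragastric dosing twice daily for 4 weeks. Tumor volume and body weight every 3 days; tumors weighed after sacrifice; organs HE-stained.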

HCT-116 [11] = experiment: Inhibition of cell stemness in human HCT116 cells assessed as reduction in number of tumor spheres at 5 uM after 10 days by microscopic analysis; type: functional, cell-based; conditions: time 10.0 day; in short: as §3
HCT-116 [12] = experiment: Induction of apoptosis in human HCT116 cells assessed as late apoptotic cells at 10 uM after 24 hrs by annexin V-FITC/propidium iodide staining based flow cytometry (reference value: 5.1%); type: functional
[13] = AUC(0 to t) in Sprague-Dawley rat at 25 mg/kg, po measured up to 48 hrs by LC-MS/MS analysis; type: ADME, organism-based; design: route oral, dose 25 mg/kg, time <=48; conditions: in vivo; in short: as §1
HCT-116 [14] = experiment: Induction of apoptosis in human HCT116 cells assessed as early apoptotic cells at 20 uM after 24 hrs by annexin V-FITC/propidium iodide staining based flow cytometry (reference value: 1%); type: functional
HCT-116 [15] = experiment: Inhibition of cell stemness in human HCT116 cells assessed as reduction in OCT4 mRNA transcription levels at 20 uM after 24 hrs by RT-qPCR analysis; type: functional, cell-based
In short: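 Sorted ALDH⁺ HCT-116 cells treated 24 h; TRIZOL RNA, one-step RT-qPCR (RT 10 min 55 °C; 95 °C 1 min; 39 cycles 95 °C 10 s/60 °C 30 s) with melting-curve check; β-actin reference; fold change by 2^−ΔΔCt; t test, mean ± SD, n = 3.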

T-24 = experiment: Cytotoxicity against human T24 cells assessed as reduction in cell viability incubated for 72 hrs by MTT assay; type: functional, cell-based; conditions: T-24, 72 h
In short: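 About 5 × 10³ cells/well, seeded overnight at 37 °C, 5% CO₂, in DMEM or RPMI-1640 with 10% FBS and antibiotics. DMSO-dissolved compounds diluted in medium, exposure 72 h.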

- half-life [2]: 6.67 h
- inhibition [4]: 77%
- Activity [8]: 40.5%
- solubility thermodynamic [9]: 0.89 µg/mL (≈ 2.27 µM)
- AUC(0-t) at 48 h [13]: 40500 ng·h/mL
SMILES: O=C(NCCO)c1ccc2c(c1)nc(Nc1cccc(Cl)c1)c1ccncc12
- Activity [1]: Non-Toxic
- Activity (HCT-116 [3]): Active
- Activity (HCT-116 [5]): Active
- Activity (HCT-116 [6]): 72.92%
- inhibition (HCT-116 [7]): Active
- inhibition in vivo at 60 mg/kg (HCT-116 [10]): 59%
- inhibition (HCT-116 [11]): Active
- Activity (HCT-116 [12]): 23.4%
- Activity (HCT-116 [14]): 22.5%
- inhibition (HCT-116 [15]): Active
- IC50 (T-24): 6.1 µM

Source: ChEMBL document CHEMBL4808178 (J Med Chem, 2021)
